# Data taken from paper PMC10319625 (PNAS Nexus, 2023).
# pIC50: −log10 of the molar value. Read-outs that look alike come from different tables or passages of the source.
# Columns and labels:
# HeLa = assay: Cell proliferation assay; assay type: cell-based, human; details: 48 h
# Ca9-22 = assay: Cell proliferation assay; assay type: cell-based, human; details: Ca9-22, 48 h
# SAS = assay: Cell proliferation assay; assay type: cell-based, human; details: 48 h
# [1] = tested on: primary mouse bone marrow cells (BMCs); assay: Cell proliferation assay; assay type: cell-based; details: BMC (normal cells), 48 h
# SAS cells [2] = assay: Annexin V/PI staining; assay type: cell-based, human; details: 5 µM cAQ-mBen or 50 µM CDDP, 24 h
# Procedure, shortened: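 SAS cells were exposed for 24 h to 5 µM test compound or to 50 µM cisplatin (positive control), then stained with annexin V-FITC and propidium iodide. Positive cells are expressed as % of total cell number per field. Values are mean ± SD of total apoptotic cells (n = 5), compared by one-way ANOVA with Tukey's test.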
# SAS cells [3] = assay: Western blot analysis of caspase-3 and PARP-1 cleavages; assay type: cell-based, human; details: 5 µM cAQ-mBen or 50 µM CDDP, 12 or 24 h
# [4] = tested on: SAS cells xenograft tumors in KSN/Slc nude mice; assay: Mouse xenograft model, tumor volume; assay type: in vivo; details: 3 µmol/kg cAQ-mBen or 30 µmol/kg CDDP, peritoneally every 2 days for 5 times
# Procedure, shortened: (§1)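 SAS cells were inoculated subcutaneously into KSN/Slc nude mice. From day 7 after inoculation (day 0), mice received saline, 3 µmol/kg test compound or 30 µmol/kg cisplatin intraperitoneally every 2 days, 5 times. Tumor volume and body weight were recorded at set points to day 10 (n = 9 control and test, n = 8 cisplatin). Statistics: two-way ANOVA with Tukey's test.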
# [5] = Mouse xenograft model, body weight; assay type: in vivo; details: 3 µmol/kg cAQ-mBen or 30 µmol/kg CDDP, every 2 days for 5 times
# Procedure, shortened: as §1
# [6] = tested on: liver and kidney of KSN/Slc nude mice; assay: Histopathological analysis of liver and kidney, tumor-free mice; assay type: in vivo, mouse; details: 10 days treatment
# Procedure, shortened: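 Tumor-free KSN/Slc nude mice received saline, test compound or cisplatin for 10 days on the xenograft regimen. Liver and kidney sections were HE-stained for histopathology. Glomerulus area was measured (mean ± SD, n = 15 sections from 3 mice) and compared by one-way ANOVA with Tukey's test.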
# [7] = assay type: in vivo, mouse; details: day 10 of treatment, versus negative control
# PANC-1 and MIA PaCa-2 = details: human pancreatic cancer cell lines, cited from earlier work
smiles,measurement,setting,value
"N.N.[Cl][Pt][Cl] [CDDP, cis-diamminedichloroplatinum(II)]",pIC50,HeLa,6.30
same,pIC50,Ca9-22,4.56
same,pIC50,SAS,5.37
same,pIC50,[1],5.89
same,"Anx Alone(%), cells positive for annexin V, % of total cell count, Mean",SAS cells [2],24.0%
same,"PI (%), cells positive for PI signal, % of total cell count, Mean",SAS cells [2],18.5%
same,digestion of PARP-1 and caspase-3,SAS cells [3],observed in a time-dependent manner
same,increase in the tumor volume,[4],significantly suppressed
same,body weight of mice,[5],considerably reduced
same,cell arrangement and size of the glomerulus in the kidney,[6],significant condensation of the glomerulus area
same,"physiological indices of serum (BUN, UA, AST, ALT, CRE, and γ-GTP levels)",[7],substantial increase
O=C1c2ccc3c4c(c(NCCN5CCCC5)cc(c24)C(=O)N1CCCN1CCOCC1)C(=O)N(CCCN1CCOCC1)C3=O [CM03],expression of hTERT,PANC-1 and MIA PaCa-2; after 6 h,remained downregulated
O=C1c2cc(-c3ccc(CN4CCCC4)cc3)c3c4c(cc(NCCN5CCCC5)c(c24)C(=O)N1CCCN1CCOCC1)C(=O)N(CCCN1CCOCC1)C3=O [SOP1812],expression of hTERT,PANC-1 and MIA PaCa-2; after 24 h,remained downregulated
